# Experimental data: ChEMBL document CHEMBL4715736, “Identification of anticancer agents based on the thieno[2,3-b]pyridine and 1H-pyrazole molecular scaffolds” (2016)
# Tested on: OVCAR-3
# Test: Growth inhibition of human OVCAR-3 cells assessed as cell growth at 0.01 uM incubated for 48 hrs by sulforhodamine B assay relative to control
# Type: functional
# Details: read-out: Activity
row,SMILES,growth at 0.01 µM
1,Cc1cccc(NC(=O)c2sc3nc4c(cc3c2N)C(=O)CCC4)c1,98%

# Tested on: HOP-62
# Test: Growth inhibition of human HOP-62 cells assessed as cell growth at 0.01 uM incubated for 48 hrs by sulforhodamine B assay relative to control
# Type: functional
# Details: read-out: Activity
row,SMILES,growth at 0.01 µM
1,Cc1cccc(NC(=O)c2sc3nc4c(cc3c2N)C(=O)CCC4)c1,88%

# Tested on: SF-539
# Test: Growth inhibition of human SF-539 cells assessed as cell growth at 1 uM incubated for 48 hrs by sulforhodamine B assay relative to control
# Type: functional
# Details: read-out: Activity
row,SMILES,growth at 1 µM
1,Cc1cccc(NC(=O)c2sc3nc4c(cc3c2N)C(=O)CCC4)c1,-38%

# Tested on: MOLT-4
# Test: Growth inhibition of human MOLT-4 cells assessed as cell growth at 100 uM incubated for 48 hrs by sulforhodamine B assay relative to control
# Type: functional
# Details: read-out: Activity
row,SMILES,growth at 100 µM
1,Cc1cccc(NC(=O)c2sc3nc4c(cc3c2N)C(=O)CCC4)c1,6%

# Tested on: Hs-578T
# Test: Growth inhibition of human Hs-578T cells assessed as cell growth at 100 uM incubated for 48 hrs by sulforhodamine B assay relative to control
# Type: functional
# Details: read-out: Activity
row,SMILES,growth at 100 µM
1,Cc1cccc(NC(=O)c2sc3nc4c(cc3c2N)C(=O)CCC4)c1,-48%

# Tested on: HT-29
# Test: Growth inhibition of human HT-29 cells assessed as cell growth at 0.01 uM incubated for 48 hrs by sulforhodamine B assay relative to control
# Type: functional
# Details: read-out: Activity
row,SMILES,growth at 0.01 µM
1,Cc1cccc(NC(=O)c2sc3nc4c(cc3c2N)C(=O)CCC4)c1,97%

# Tested on: SF-268
# Test: Growth inhibition of human SF-268 cells assessed as cell growth at 0.01 uM incubated for 48 hrs by sulforhodamine B assay relative to control
# Type: functional
# Details: read-out: Activity
row,SMILES,growth at 0.01 µM
1,Cc1cccc(NC(=O)c2sc3nc4c(cc3c2N)C(=O)CCC4)c1,99%

# Tested on: U-251
# Test: Growth inhibition of human U-251 cells assessed as cell growth at 100 uM incubated for 48 hrs by sulforhodamine B assay relative to control
# Type: functional
# Details: read-out: Activity
row,SMILES,growth at 100 µM
1,Cc1cccc(NC(=O)c2sc3nc4c(cc3c2N)C(=O)CCC4)c1,-43%

# Tested on: SF-295
# Test: Growth inhibition of human SF-295 cells assessed as cell growth at 1 uM incubated for 48 hrs by sulforhodamine B assay relative to control
# Type: functional
# Details: read-out: Activity
row,SMILES,growth at 1 µM
1,Cc1cccc(NC(=O)c2sc3nc4c(cc3c2N)C(=O)CCC4)c1,9%

# Tested on: MOLT-4
# Test: Growth inhibition of human MOLT-4 cells assessed as cell growth at 1 uM incubated for 48 hrs by sulforhodamine B assay relative to control
# Type: functional
# Details: read-out: Activity
row,SMILES,growth at 1 µM
1,Cc1cccc(NC(=O)c2sc3nc4c(cc3c2N)C(=O)CCC4)c1,54%

# Tested on: PC-3
# Test: Growth inhibition of human PC-3 cells incubated for 48 hrs by sulforhodamine B assay
# Type: functional
# Details: not given
# Procedure, shortened: (§1)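 NCI DTP 60-line human tumour panel. Dose-response curves were run only for ligands active in the initial 10 µM screen. GI50 (concentration giving 50% of maximal inhibition of proliferation) and TGI (concentration giving total growth inhibition) were derived from these curves.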
SMILES,GI50,TGI
Cc1cccc(NC(=O)c2sc3nc4c(cc3c2N)C(=O)CCC4)c1,0.393 µM,≥ 100 µM

# Same assay, conditions: read-out: LC50 (the source's name)
row,SMILES,CC50
1,Cc1cccc(NC(=O)c2sc3nc4c(cc3c2N)C(=O)CCC4)c1,> 100 µM

# Tested on: MDA-MB-231
# Test: Growth inhibition of human MDA-MB-231 cells assessed as cell growth at 1 uM incubated for 48 hrs by sulforhodamine B assay relative to control
# Type: functional
# Details: read-out: Activity
row,SMILES,growth at 1 µM
1,Cc1cccc(NC(=O)c2sc3nc4c(cc3c2N)C(=O)CCC4)c1,40%

# Tested on: Hs-578T
# Test: Growth inhibition of human Hs-578T cells assessed as cell growth at 0.1 uM incubated for 48 hrs by sulforhodamine B assay relative to control
# Type: functional
# Details: read-out: Activity
row,SMILES,growth at 0.1 µM
1,Cc1cccc(NC(=O)c2sc3nc4c(cc3c2N)C(=O)CCC4)c1,76%

# Tested on: ACHN
# Test: Growth inhibition of human ACHN cells assessed as cell growth at 0.1 uM incubated for 48 hrs by sulforhodamine B assay relative to control
# Type: functional
# Details: read-out: Activity
row,SMILES,growth at 0.1 µM
1,Cc1cccc(NC(=O)c2sc3nc4c(cc3c2N)C(=O)CCC4)c1,91%

# Tested on: OVCAR-4
# Test: Growth inhibition of human OVCAR-4 cells assessed as cell growth at 0.01 uM incubated for 48 hrs by sulforhodamine B assay relative to control
# Type: functional
# Details: read-out: Activity
row,SMILES,growth at 0.01 µM
1,Cc1cccc(NC(=O)c2sc3nc4c(cc3c2N)C(=O)CCC4)c1,90%

# Tested on: TK-10
# Test: Growth inhibition of human TK-10 cells assessed as cell growth at 0.01 uM incubated for 48 hrs by sulforhodamine B assay relative to control
# Type: functional
# Details: read-out: Activity
row,SMILES,growth at 0.01 µM
1,Cc1cccc(NC(=O)c2sc3nc4c(cc3c2N)C(=O)CCC4)c1,91%

# Tested on: NCI-H23
# Test: Growth inhibition of human NCI-H23 cells incubated for 48 hrs by sulforhodamine B assay
# Type: functional
# Details: not given
# Procedure, shortened: (§2)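 NCI60 panel at the NCI Developmental Therapeutics Program. Only compounds active in the 10 µM screen went to dose-response testing. GI50, the concentration giving 50% of maximal inhibition of proliferation, and TGI, the concentration giving total growth inhibition, were derived from the dose-response curves.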
SMILES,GI50,LC50 (50% lethal concentration),TGI
Cc1cccc(NC(=O)c2sc3nc4c(cc3c2N)C(=O)CCC4)c1,0.481 µM,> 100 µM,≥ 100 µM

# Tested on: NCI-H460
# Test: Growth inhibition of human NCI-H460 cells assessed as cell growth at 0.1 uM incubated for 48 hrs by sulforhodamine B assay relative to control
# Type: functional
# Details: read-out: Activity
row,SMILES,growth at 0.1 µM
1,Cc1cccc(NC(=O)c2sc3nc4c(cc3c2N)C(=O)CCC4)c1,83%

# Tested on: CCRF-CEM
# Test: Growth inhibition of human CCRF-CEM cells assessed as cell growth at 0.1 uM incubated for 48 hrs by sulforhodamine B assay relative to control
# Type: functional
# Details: read-out: Activity
# Procedure, shortened: (§3)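 NCI Developmental Therapeutics Program NCI60 panel. Compounds that were active in the 10 µM one-dose screen went on to dose–response testing. Growth at each concentration is expressed relative to untreated control (100%). GI50 (concentration giving 50% of maximal inhibition of proliferation) and TGI (concentration giving total growth inhibition) were derived from the curves.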
row,SMILES,growth at 0.1 µM
1,Cc1cccc(NC(=O)c2sc3nc4c(cc3c2N)C(=O)CCC4)c1,90%

# Tested on: MDA-MB-468
# Test: Growth inhibition of human MDA-MB-468 cells assessed as cell growth at 0.01 uM incubated for 48 hrs by sulforhodamine B assay relative to control
# Type: functional
# Details: read-out: Activity
row,SMILES,growth at 0.01 µM
1,Cc1cccc(NC(=O)c2sc3nc4c(cc3c2N)C(=O)CCC4)c1,93%

# Tested on: HCT-15
# Test: Growth inhibition of human HCT-15 cells assessed as cell growth at 1 uM incubated for 48 hrs by sulforhodamine B assay relative to control
# Type: functional
# Details: read-out: Activity
row,SMILES,growth at 1 µM
1,Cc1cccc(NC(=O)c2sc3nc4c(cc3c2N)C(=O)CCC4)c1,24%

# Tested on: A549
# Test: Growth inhibition of human A549/ATCC cells assessed as cell growth at 0.01 uM incubated for 48 hrs by sulforhodamine B assay relative to control
# Type: functional
# Details: read-out: Activity
# Procedure, shortened: as §3
row,SMILES,growth at 0.01 µM
1,Cc1cccc(NC(=O)c2sc3nc4c(cc3c2N)C(=O)CCC4)c1,92%

# Tested on: RPMI-8226
# Test: Growth inhibition of human RPMI-8226 cells incubated for 48 hrs by sulforhodamine B assay
# Type: functional
# Details: not given
# Procedure, shortened: as §1
SMILES,GI50,LC50,TGI
Cc1cccc(NC(=O)c2sc3nc4c(cc3c2N)C(=O)CCC4)c1,0.57 µM,> 100 µM,> 100 µM

# Tested on: TK-10
# Test: Growth inhibition of human TK-10 cells incubated for 48 hrs by sulforhodamine B assay
# Type: functional
# Details: not given
# Procedure, shortened: as §1
SMILES,GI50,TGI
Cc1cccc(NC(=O)c2sc3nc4c(cc3c2N)C(=O)CCC4)c1,> 100 µM,≥ 100 µM

# Same assay, conditions: read-out: LC50 (the source's name)
row,SMILES,CC50
1,Cc1cccc(NC(=O)c2sc3nc4c(cc3c2N)C(=O)CCC4)c1,> 100 µM

# Tested on: SK-MEL-5
# Test: Growth inhibition of human SK-MEL-5 cells incubated for 48 hrs by sulforhodamine B assay
# Type: functional
# Details: not given
# Procedure, shortened: as §1
SMILES,GI50,LC50,TGI
Cc1cccc(NC(=O)c2sc3nc4c(cc3c2N)C(=O)CCC4)c1,0.169 µM,> 100 µM,≥ 100 µM

# Tested on: 786-0
# Test: Growth inhibition of human 786-0 cells assessed as cell growth at 100 uM incubated for 48 hrs by sulforhodamine B assay relative to control
# Type: functional
# Details: read-out: Activity
row,SMILES,growth at 100 µM
1,Cc1cccc(NC(=O)c2sc3nc4c(cc3c2N)C(=O)CCC4)c1,2%

# Tested on: NCI/ADR-RES
# Test: Growth inhibition of human NCI/ADR-RES cells assessed as cell growth at 1 uM incubated for 48 hrs by sulforhodamine B assay relative to control
# Type: functional
# Details: read-out: Activity
row,SMILES,growth at 1 µM
1,Cc1cccc(NC(=O)c2sc3nc4c(cc3c2N)C(=O)CCC4)c1,15%

# Tested on: SK-MEL-2
# Test: Growth inhibition of human SK-MEL-2 cells incubated for 48 hrs by sulforhodamine B assay
# Type: functional
# Details: not given
# Procedure, shortened: as §1
SMILES,GI50,LC50,TGI
Cc1cccc(NC(=O)c2sc3nc4c(cc3c2N)C(=O)CCC4)c1,0.254 µM,> 100 µM,> 100 µM

# Tested on: UO-31
# Test: Growth inhibition of human UO-31 cells assessed as cell growth at 0.01 uM incubated for 48 hrs by sulforhodamine B assay relative to control
# Type: functional
# Details: read-out: Activity
row,SMILES,growth at 0.01 µM
1,Cc1cccc(NC(=O)c2sc3nc4c(cc3c2N)C(=O)CCC4)c1,88%

# Tested on: NCI-H522
# Test: Growth inhibition of human NCI-H522 cells incubated for 48 hrs by sulforhodamine B assay
# Type: functional
# Details: not given
# Procedure, shortened: as §2
SMILES,GI50,LC50,TGI
Cc1cccc(NC(=O)c2sc3nc4c(cc3c2N)C(=O)CCC4)c1,0.107 µM,> 100 µM,621 µM

# Tested on: IGROV-1
# Test: Growth inhibition of human IGROV-1 cells assessed as cell growth at 1 uM incubated for 48 hrs by sulforhodamine B assay relative to control
# Type: functional
# Details: read-out: Activity
row,SMILES,growth at 1 µM
1,Cc1cccc(NC(=O)c2sc3nc4c(cc3c2N)C(=O)CCC4)c1,42%

# Tested on: SK-OV-3
# Test: Growth inhibition of human SK-OV-3 cells assessed as cell growth at 1 uM incubated for 48 hrs by sulforhodamine B assay relative to control
# Type: functional
# Details: read-out: Activity
row,SMILES,growth at 1 µM
1,Cc1cccc(NC(=O)c2sc3nc4c(cc3c2N)C(=O)CCC4)c1,7%

# Tested on: M14
# Test: Growth inhibition of human M14 cells assessed as cell growth at 0.01 uM incubated for 48 hrs by sulforhodamine B assay relative to control
# Type: functional
# Details: read-out: Activity
row,SMILES,growth at 0.01 µM
1,Cc1cccc(NC(=O)c2sc3nc4c(cc3c2N)C(=O)CCC4)c1,93%

# Tested on: DU-145
# Test: Growth inhibition of human DU-145 cells assessed as cell growth at 0.01 uM incubated for 48 hrs by sulforhodamine B assay relative to control
# Type: functional
# Details: read-out: Activity
# Procedure, shortened: as §3
row,SMILES,growth at 0.01 µM
1,Cc1cccc(NC(=O)c2sc3nc4c(cc3c2N)C(=O)CCC4)c1,102%
